Results: ChEMBL document CHEMBL1208666, “Novel 6,8-dibromo-4(3H)quinazolinone derivatives of anti-bacterial and anti-fungal activities” (2010)
In brackets after ≈: the same amount, converted by molar mass. Activity calls are given as the source filed them. The rule behind the calls is not given here.

How the values were obtained:
Candida albicans [1] = test: Antifungal activity against Candida albicans at 100 ug/ml after 48 hrs by paper disc diffusion technique; type: functional; conditions: read-out: IZ
Procedure, shortened: (§1)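 Paper disc diffusion on Sabouraud dextrose agar, autoclaved at 120 °C for 30 min. Medium at 40–50 °C was seeded at 1 ml/100 ml with a 10^5 cfu/ml fungal suspension matched to 0.9 McFarland. It was poured 3–4 mm deep, and compound discs in DMSO were applied. Plates were pre-incubated 1 h at room temperature, then 28 °C for 48 h. The inhibition zone was recorded.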

Candida albicans [2] = test: Antifungal activity against Candida albicans after 48 hrs by agar streak dilution method; type: functional
Procedure, shortened: (§2)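 Fungal MIC by agar streak dilution on Sabouraud dextrose agar. Compound stock in DMSO was added in graded amounts to molten sterile medium at 40–50 °C. This was poured 3–4 mm deep and left to solidify. Fungal suspension of about 10^5 cfu/ml was applied to the serially diluted plates. Plates were incubated at 37 °C for 48 h.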

Aspergillus flavus [3] = test: Antifungal activity against Aspergillus flavus at 100 ug/ml after 48 hrs by paper disc diffusion technique; type: functional; conditions: for zone of inhibition at 100 µg/mL: read-out: IZ; procedure, shortened: as §1
Aspergillus flavus [4] = test: Antifungal activity against Aspergillus flavus after 48 hrs by agar streak dilution method; type: functional; procedure, shortened: as §2
Escherichia coli [5] = test: Antibacterial activity against Escherichia coli O157 at 100 ug/ml after 24 hrs by paper disc diffusion technique; type: functional; conditions: O157, 24 h, read-out: IZ
Escherichia coli [6] = test: Antibacterial activity against Escherichia coli O157 after 24 hrs by agar streak dilution method; type: functional; conditions: O157, 24 h
Salmonella typhimurium [7] = test: Antibacterial activity against Salmonella Typhimurium at 100 ug/ml after 24 hrs by paper disc diffusion technique; type: functional, Salmonella enterica subsp. enterica serovar Typhimurium; conditions: Salmonella enterica, read-out: IZ
Procedure, shortened: (§3)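 Paper disc diffusion on Mueller Hinton agar, autoclaved at 120 °C for 30 min. Medium at 40–50 °C was seeded at 1 ml/100 ml with a 10^5 cfu/ml suspension matched to 0.9 McFarland. It was poured 3–4 mm deep, and discs with compound in DMSO were laid on it. Plates were pre-incubated 1 h at room temperature, then 37 °C for 24 h. The inhibition zone was measured.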

Salmonella typhimurium [8] = test: Antibacterial activity against Salmonella Typhimurium after 24 hrs by agar streak dilution method; type: functional, Salmonella enterica subsp. enterica serovar Typhimurium; conditions: Salmonella enterica
Procedure, shortened: (§4)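 Agar streak dilution on Mueller Hinton agar. Compound stock in DMSO was added in graded amounts to molten sterile agar at 40–50 °C. This was poured 3–4 mm deep and left to solidify. Bacterial suspension of about 10^5 cfu/ml was applied to the serially diluted plates. Plates were incubated at 37 °C for 24 h to read the MIC. Strains were food-poisoning isolates from animal byproducts.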

Listeria monocytogenes [9] = test: Antibacterial activity against Listeria monocytogenes at 100 ug/ml after 24 hrs by paper disc diffusion technique; type: functional; conditions: read-out: IZ; procedure, shortened: as §3
Listeria monocytogenes [10] = test: Antibacterial activity against Listeria monocytogenes after 24 hrs by agar streak dilution method; type: functional; procedure, shortened: as §4
Staphylococcus aureus [11] = test: Antibacterial activity against Staphylococcus aureus at 100 ug/ml after 24 hrs by paper disc diffusion technique; type: functional; conditions: read-out: IZ; procedure, shortened: as §3
Staphylococcus aureus [12] = test: Antibacterial activity against Staphylococcus aureus after 24 hrs by agar streak dilution method; type: functional; procedure, shortened: as §4
Pseudomonas aeruginosa [13] = test: Antibacterial activity against Pseudomonas aeruginosa at 100 ug/ml after 24 hrs by paper disc diffusion technique; type: functional; conditions: read-out: IZ; procedure, shortened: as §3
Pseudomonas aeruginosa [14] = test: Antibacterial activity against Pseudomonas aeruginosa after 24 hrs by agar streak dilution method; type: functional; procedure, shortened: as §4
Bacillus cereus [15] = test: Antibacterial activity against Bacillus cereus at 100 ug/ml after 24 hrs by paper disc diffusion technique; type: functional; conditions: read-out: IZ; procedure, shortened: as §3
Bacillus cereus [16] = test: Antibacterial activity against Bacillus cereus after 24 hrs by agar streak dilution method; type: functional; procedure, shortened: as §4

Row | Structure (SMILES) | zone of inhibition at 100 µg/mL (Candida albicans [1]) [mm] | MIC (Candida albicans [2]) [µg/mL] | zone of inhibition at 100 µg/mL (Aspergillus flavus [3]) [mm] | MIC (Aspergillus flavus [4]) [µg/mL] | zone of inhibition at 100 µg/mL (Escherichia coli [5]) [mm] | MIC (Escherichia coli [6]) [µg/mL] | zone of inhibition at 100 µg/mL (Salmonella typhimurium [7]) [mm] | MIC (Salmonella typhimurium [8]) [µg/mL] | zone of inhibition at 100 µg/mL (Listeria monocytogenes [9]) [mm] | MIC (Listeria monocytogenes [10]) [µg/mL] | zone of inhibition at 100 µg/mL (Staphylococcus aureus [11]) [mm] | MIC (Staphylococcus aureus [12]) [µg/mL] | zone of inhibition at 100 µg/mL (Pseudomonas aeruginosa [13]) [mm] | MIC (Pseudomonas aeruginosa [14]) [µg/mL] | zone of inhibition at 100 µg/mL (Bacillus cereus [15]) [mm] | MIC (Bacillus cereus [16]) [µg/mL] | inhibition zone (IZ) (Aspergillus flavus [3])
1 | OC(Cn1cncn1)(Cn1cncn1)c1ccc(F)cc1F [FLUCONAZOLE] | 18 | 1.56 (≈ 5.09 µM) | 22 | 0.78 (≈ 2.55 µM) | – | – | – | – | – | – | – | – | – | – | – | – | –
2 | O=C(N/N=C/c1ccc2ccccc2c1)c1ccc(-n2c(-c3ccccc3)nc3c(Br)cc(Br)cc3c2=O)cc1 | 13 | 25 (≈ 38.3 µM) | 26 | 0.39 (≈ 0.598 µM) | 13 | 25 (≈ 38.3 µM) | 12 | 50 (≈ 76.6 µM) | 16 | 3.12 (≈ 4.79 µM) | 14 | 25 (≈ 38.3 µM) | 13 | 25 (≈ 38.3 µM) | 12 | 50 (≈ 76.6 µM) | –
3 | COc1ccc(C2SCC(=O)N2NC(=O)c2ccc(-n3c(-c4ccccc4)nc4c(Br)cc(Br)cc4c3=O)cc2)cc1 (centres undefined) | 10 | 25 (≈ 35.4 µM) | 20 | 1.56 (≈ 2.21 µM) | 11 | 45 (≈ 63.7 µM) | 12 | 40 (≈ 56.6 µM) | 11 | > 50 | 10 | 45 (≈ 63.7 µM) | 11 | 50 (≈ 70.8 µM) | 18 | 1.9 (≈ 2.69 µM) | –
4 | O=C(N/N=C/c1ccco1)c1ccc(-n2c(-c3ccccc3)nc3c(Br)cc(Br)cc3c2=O)cc1 | 12 | 25 (≈ 42.2 µM) | – | – | 9 | > 50 | 16 | 5 (≈ 8.44 µM) | 11 | > 50 | 13 | 20 (≈ 33.8 µM) | 8 | > 50 | 12 | 50 (≈ 84.4 µM) | inactive
5 | CC1=NN(C(=O)c2ccc(-n3c(-c4ccccc4)nc4c(Br)cc(Br)cc4c3=O)cc2)C(=O)C1 | 9 | 50 (≈ 86.2 µM) | 20 | 2.5 (≈ 4.31 µM) | – | – | 14 | 30 (≈ 51.7 µM) | 16 | 6 (≈ 10.3 µM) | 11 | 40 (≈ 68.9 µM) | 12 | 50 (≈ 86.2 µM) | 11 | > 50 | –
6 | O=C(NN1C(=O)c2ccccc2C1=O)c1ccc(-n2c(-c3ccccc3)nc3c(Br)cc(Br)cc3c2=O)cc1 | 9 | 50 (≈ 77.6 µM) | 25 | 0.39 (≈ 0.605 µM) | 11 | 50 (≈ 77.6 µM) | 11 | > 50 | 10 | > 50 | 10 | > 50 | 11 | > 50 | 16 | 5.5 (≈ 8.54 µM) | –
7 | Cc1cc(C)n(C(=O)c2ccc(-n3c(-c4ccccc4)nc4c(Br)cc(Br)cc4c3=O)cc2)n1 | 9 | 50 (≈ 86.5 µM) | – | – | – | – | 14 | 20 (≈ 34.6 µM) | 15 | 12.5 (≈ 21.6 µM) | 10 | 50 (≈ 86.5 µM) | 12 | 30 (≈ 51.9 µM) | 13 | 25 (≈ 43.2 µM) | inactive
